The record followed here is ChEMBL document CHEMBL5346929, “Designed switch from covalent to non-covalent inhibitors of carboxylesterase Notum activity” (Eur J Med Chem, 2023).

Data set [1] concerns the target T1, Palmitoleoyl-protein carboxylesterase NOTUM (Homo sapiens, UniProt Q6P988).
T1 sequence (Q6P988 whole entry): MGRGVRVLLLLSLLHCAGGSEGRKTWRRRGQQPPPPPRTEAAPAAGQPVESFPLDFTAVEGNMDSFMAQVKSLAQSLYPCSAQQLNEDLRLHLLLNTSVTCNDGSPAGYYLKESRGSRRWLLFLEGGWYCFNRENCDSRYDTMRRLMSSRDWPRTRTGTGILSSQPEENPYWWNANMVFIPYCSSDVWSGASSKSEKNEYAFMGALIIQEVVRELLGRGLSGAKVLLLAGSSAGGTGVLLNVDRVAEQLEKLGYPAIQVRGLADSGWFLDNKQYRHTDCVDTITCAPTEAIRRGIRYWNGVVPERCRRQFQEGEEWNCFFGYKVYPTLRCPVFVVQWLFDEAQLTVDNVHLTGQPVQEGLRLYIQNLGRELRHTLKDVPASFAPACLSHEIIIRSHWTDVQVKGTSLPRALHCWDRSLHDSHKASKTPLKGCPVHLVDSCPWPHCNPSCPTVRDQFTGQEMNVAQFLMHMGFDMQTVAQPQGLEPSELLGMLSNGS
In words: Inhibition of human recombinant Notum (81 to T451 residues) expressed in HEK293S cells using OPTS as substrate incubated for 40 mins by microplate reader analysis.

For data set [2], the target named is T1, Palmitoleoyl-protein carboxylesterase NOTUM. In words: Inhibition of human recombinant Notum (81 to T451 residues) expressed in HEK293S cells using OPTS as substrate at 10 uM incubated for 40 mins by microplate reader analysis relative to control. The method in brief: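 Biochemical assay with the Notum 81–451 C330S construct and the synthetic fluorescent substrate OPTS.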

Data set [3] deals with liver microsomes (Mus musculus). Kind of data set: Metabolic stability in mouse liver microsome assessed as intrinsic clearance measured upto 60 mins by LC-MS/MS analysis. The conditions noted are these: read-out: CLH.

Broadly, the inhibition is the relative decrease from the control value, in per cent. Regarding `CC(=O)N1CCC(c2ccccc2)C1` (stereo unspecified), in data set [1], the IC50 result is given as “Not Active”. The inhibition at 10 µM in data set [2] was under 20%.

On to `CC(=O)N1CCc2cc(C#N)ccc21`, for which the inhibition at 10 µM in data set [2] is 20%.

For `CC(=O)n1ncc2ccccc21`, the inhibition at 10 µM in data set [2] was 20%.

For `CC(=O)N1CCS(=O)(=O)c2ccccc21`, the inhibition at 10 µM in data set [2] was 20%.

`CC(=O)N(C)c1ccccc1C`: the inhibition at 10 µM in data set [2] came to 20%.

On to `CCN1CCc2c(Cl)cccc21`, for which the inhibition at 10 µM in data set [2] turned out to be 20%.

Consider `CC(=O)n1cnc2ccccc21`, for which the IC50 result in data set [1] is “Not Active”. The inhibition at 10 µM in data set [2] is under 20%.

For `O=C1CCCN1c1ccccc1`, in data set [2], the inhibition at 10 µM worked out at 20%.

On to `O=C1CCC2Cc3ccccc3N12` (racemic), for which, in data set [3], the microsomal CLint was 74 µL/min/mg.
